# In ChEMBL document CHEMBL2146408, “Primary amino acid derivatives: compounds with anticonvulsant and neuropathic pain protection activities” (J Med Chem, 2011):
# Activity calls are given as the source filed them. No cut-off for these calls is given here.
# Legend:
# Mus musculus [1] = experiment: Anticonvulsant activity in ip dosed NMRI mouse assessed as protection against maximal electroshock-induced seizure after 30 mins; type: functional; settings: 0.5 h; for minimal effective dose: read-out: MED
# Procedure, shortened: (§1)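 Adult male NMRI mice dosed ip (UCB Pharma). MES test run per the Klitgaard procedure. […] Single-dose runs report the percentage of animals protected.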
# Mus musculus [2] = experiment: Anticonvulsant activity in ip dosed NMRI mouse assessed as protection against 6 Hz psychomotor seizure after 30 mins; type: functional; settings: 0.5 h; for minimal effective dose: read-out: MED
# Procedure, shortened: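 Adult male NMRI mice dosed ip (UCB Pharma). 6 Hz psychomotor seizure model at 44 mA, per Kaminski and co-workers.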
# Mus musculus [3] = experiment: Antinociceptive activity in ip dosed NMRI mouse assessed as inhibition of formalin-induced neuropathic pain after 30 mins; type: functional; settings: 0.5 h
# Procedure, shortened: (§2)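 NMRI mice dosed ip at UCB Pharma, then tested in the formalin model of neuropathic pain. ED50 in mg/kg read 30 min after administration. Single-dose runs report the percentage protected.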
# Mus musculus [4] = experiment: Anticonvulsant activity in ip dosed CF1 mouse assessed as protection against maximal electroshock-induced seizure after 30 mins; type: functional; settings: 0.5 h
# Procedure, shortened: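 Adult male albino CF-1 (Carworth Farms No. 1) mice dosed ip under the NINDS ASP; maximal electroshock seizure test. For compounds with sufficient activity, a dose-response curve was run at the time of peak effect (hours).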
# [5] = Neurotoxicity in ip dosed NMRI mouse assessed as minimal motor impairment after 30 mins; type: toxicity, organism-based; settings: in vivo
# Procedure, shortened: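 Adult male NMRI mice dosed ip at UCB Pharma. Neurological toxicity was scored on the rotorod test 30 min after dosing.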
# Mus musculus [6] = experiment: Antinociceptive activity in NMRI mouse assessed as inhibition of formalin-induced neuropathic pain at 75 mg/kg, ip after 30 mins; type: functional; design: scale not given: the % may be the effect or the level left; settings: route intraperitoneal; procedure, shortened: as §2
# [7] = Neurotoxicity in ip dosed CF1 mouse assessed as minimal motor impairment after 30 mins; type: toxicity, organism-based; settings: in vivo
# Mus musculus [8] = species on record: Mus musculus; experiment: Protective index, ratio of TD50 for NMRI mouse to ED50 for NMRI mouse formalin-induced neuropathic pain model; type: functional
# [9] = Neurotoxicity in po dosed Sprague-Dawley rat assessed as minimal motor impairment after 30 mins by rotorod test; type: toxicity, organism-based; settings: in vivo
# Mus musculus [10] = experiment: Anticonvulsant activity in NMRI mouse assessed as protection against subcutaneous pentylenetetrazol-induced seizure at 30 to 300 mg/kg, ip after 0.5 to 4 hrs; type: functional, organism-based
# Rattus norvegicus [11] = experiment: Anticonvulsant activity in po dosed Sprague-Dawley rat assessed as protection against maximal electroshock-induced seizure after 30 mins; type: functional; settings: 0.5 h
# Mus musculus [12] = experiment: Antinociceptive activity in NMRI mouse assessed as inhibition of formalin-induced neuropathic pain at 71 mg/kg, ip after 30 mins; type: functional; design: scale not given: the % may be the effect or the level left; settings: route intraperitoneal; procedure, shortened: as §2
# Rattus norvegicus [13] = species on record: Rattus norvegicus; experiment: Protective index, ratio of TD50 for Sprague-Dawley rat to ED50 for Sprague-Dawley rat by maximal electroshock seizure test; type: functional
# Procedure, shortened: (§3)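 Protective index computed as rotorod (mice) or behavioral (rats) TD50 divided by MES ED50, both in mg/kg in the same species and route.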
# Mus musculus [14] = experiment: Anticonvulsant activity in ip dosed CF1 mouse assessed as protection against 6 Hz psychomotor seizure after 30 mins; type: functional; settings: 0.5 h
# Procedure, shortened: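 Adult male albino CF-1 mice dosed ip (NINDS ASP). 6 Hz psychomotor seizure test at 32 mA, per Stables and Kupferberg.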
# Mus musculus [15] = species on record: Mus musculus; experiment: Protective index, ratio of TD50 for CF1 mouse to ED50 for CF1 mouse by maximal electroshock seizure test; type: functional; procedure, shortened: as §3
# Mus musculus [16] = experiment: Antinociceptive activity in NMRI mouse assessed as inhibition of formalin-induced neuropathic pain at 83 mg/kg, ip after 30 mins; type: functional; design: scale not given: the % may be the effect or the level left; settings: route intraperitoneal; procedure, shortened: as §2
# Mus musculus [17] = experiment: Anticonvulsant activity in NMRI mouse assessed as protection against maximal electroshock-induced seizure at 46 mg/kg, ip after 30 mins; type: functional; settings: route intraperitoneal; procedure, shortened: as §1
# Mus musculus [18] = experiment: Antinociceptive activity in NMRI mouse assessed as inhibition of formalin-induced neuropathic pain at 25 mg/kg, ip after 30 mins; type: functional, organism-based; design: dose 25 mg/kg; procedure, shortened: as §2
# Mus musculus [19] = experiment: Antinociceptive activity in NMRI mouse assessed as inhibition of formalin-induced neuropathic pain at 79 mg/kg, ip after 30 mins; type: functional; design: scale not given: the % may be the effect or the level left; settings: route intraperitoneal; procedure, shortened: as §2
# Mus musculus [20] = experiment: Antinociceptive activity in NMRI mouse assessed as inhibition of formalin-induced neuropathic pain at 68 mg/kg, ip after 30 mins; type: functional; design: scale not given: the % may be the effect or the level left; settings: route intraperitoneal; procedure, shortened: as §2
# Mus musculus [21] = species on record: Mus musculus; experiment: Protective index, ratio of TD50 for NMRI mouse to ED50 for NMRI mouse by maximal electroshock seizure test; type: functional; procedure, shortened: as §3
# Mus musculus [22] = experiment: Antinociceptive activity in NMRI mouse assessed as inhibition of formalin-induced neuropathic pain at 74 mg/kg, ip after 30 mins; type: functional; design: scale not given: the % may be the effect or the level left; settings: route intraperitoneal; procedure, shortened: as §2
Compound,ED50 (Mus musculus [1]) [mg/kg],ED50 (Mus musculus [3]) [mg/kg],ED50 (Mus musculus [4]) [mg/kg],TD50 at 0.5 h [5] [mg/kg],further results
CCCOCC(N)C(=O)NCc1ccccc1 (racemic),69,> 130,,,ED50 (Mus musculus [2]): > 130 mg/kg
C=CCOCC(NC(C)=O)C(=O)NCc1ccccc1 (racemic),,,< 30,< 30,
N[C@H](CCO)C(=O)NCc1ccccc1,> 160,> 67,,,ED50 (Mus musculus [2]): > 120 mg/kg
CCCC(NC(C)=O)C(=O)NCc1ccccc1 (racemic),,,38,,
C=CCOCC(N)C(=O)NCc1ccccc1 (racemic),45,75,,,Activity (Mus musculus [6]): 12%; minimal effective dose (Mus musculus [2]): 130 mg/kg
C#CCOCC(NC(C)=O)C(=O)NCc1ccccc1 (racemic),,,,59,
N[C@@H](CO)C(=O)NCc1ccccc1,,> 62,,,TD50 at 0.5 h [7]: > 110 mg/kg; ED50 (Mus musculus [2]): > 62 mg/kg
CC(=O)NC(CN)C(=O)NCc1ccccc1 (racemic),,,,> 100,
CC(=O)NC(CN1CCOCC1)C(=O)NCc1ccccc1 (racemic),,,< 100,300,
COC[C@H](N)C(=O)NCc1ccccc1,,,,,Ratio TD50/ED50 (Mus musculus [8]): 0.5
C[C@H](N)C(=O)NCc1ccccc1,,,,> 300,TD50 at 0.5 h [9]: > 80 mg/kg; Activity (Mus musculus [10]): inactive; ED50 (Rattus norvegicus [11]): > 80 mg/kg
CC(=O)N[C@H](CO)C(=O)NCc1ccccc1,,,,> 500,
CCOCC(N)C(=O)NCc1ccccc1 (racemic),73,71,,,Activity (Mus musculus [12]): 19%; Activity (Mus musculus [10]): inactive; ED50 (Mus musculus [2]): 120 mg/kg
CC(C)(C)[C@@H](N)C(=O)NCc1ccccc1,,,,,TD50 at 0.5 h [9]: > 500 mg/kg; Activity (Mus musculus [10]): inactive
COCC(N)C(=O)NCc1ccccc1 (racemic),,,84,290,
CC(N)C(=O)NCc1ccccc1 (racemic),,,> 100,> 300,Ratio TD50/ED50 (Rattus norvegicus [13]): >36; TD50 at 0.5 h [9]: > 500 mg/kg; Activity (Mus musculus [10]): inactive; ED50 (Rattus norvegicus [11]): 14 mg/kg
COC[C@@H](NC(C)=O)C(=O)NCc1ccccc1 [LACOSAMIDE],,,,,TD50 at 0.5 h [9]: > 500 mg/kg; Activity (Mus musculus [10]): inactive
N[C@H](Cc1ccccc1)C(=O)NCc1ccccc1,40,> 37,,,minimal effective dose (Mus musculus [2]): 81 mg/kg
NC(CN1CCOCC1)C(=O)NCc1ccccc1 (racemic),89,69,,,ED50 (Mus musculus [2]): > 84 mg/kg
CC(=O)N[C@@H](C(=O)NCc1ccccc1)C(C)(C)C,,,> 300,> 300,
CC(=O)NC(C(=O)NCc1ccccc1)c1ccccc1 (racemic),,,20,,
N[C@H](CO)C(=O)NCc1ccccc1,> 62,> 62,,,TD50 at 0.5 h [7]: > 110 mg/kg; ED50 (Mus musculus [2]): > 62 mg/kg
CC[C@@H](N)C(=O)NCc1ccccc1,16,22,18,80,ED50 (Mus musculus [14]): 50 mg/kg; Ratio TD50/ED50 (Rattus norvegicus [13]): >45; TD50 at 0.5 h [9]: > 500 mg/kg; Activity (Mus musculus [10]): inactive; ED50 (Rattus norvegicus [11]): 11 mg/kg; minimal effective dose (Mus musculus [2]): 62 mg/kg; Ratio TD50/ED50 (Mus musculus [15]): 4.4
CCCC[C@@H](N)C(=O)NCc1ccccc1,23,> 71,,,ED50 (Mus musculus [2]): 93 mg/kg
O=C1NC(=O)C(c2ccccc2)(c2ccccc2)N1 [PHENYTOIN],,,,,TD50 at 0.5 h [9]: > 3000 mg/kg
CC(C)[C@@H](N)C(=O)NCc1ccccc1,,,,,Ratio TD50/ED50 (Mus musculus [8]): 2.4; minimal effective dose (Mus musculus [1]): 16 mg/kg; TD50 at 0.5 h [9]: > 500 mg/kg; Activity (Mus musculus [10]): inactive; Ratio TD50/ED50 (Mus musculus [15]): 4.7

Compound,ED50 (Mus musculus [1]) [mg/kg],ED50 (Mus musculus [3]) [mg/kg],ED50 (Mus musculus [4]) [mg/kg],TD50 at 0.5 h [5] [mg/kg],further results
CC(=O)NC(C(=O)NCc1ccccc1)c1ccsc1 (racemic),,,88,,
CN(C)CC(N)C(=O)NCc1ccccc1 (racemic),94,83,,,Activity (Mus musculus [16]): 14%; ED50 (Mus musculus [2]): > 110 mg/kg
NC(CO)C(=O)NCc1ccccc1 (racemic),> 62,> 62,,,TD50 at 0.5 h [7]: > 110 mg/kg; Ratio TD50/ED50 (Mus musculus [8]): >1.8; ED50 (Mus musculus [2]): > 62 mg/kg
CC(C)(C)[C@H](N)C(=O)NCc1ccccc1,,,,100,TD50 at 0.5 h [9]: > 30 mg/kg; Activity (Mus musculus [10]): inactive; ED50 (Rattus norvegicus [11]): > 30 mg/kg
CC(=O)NC(C(=O)NCc1ccccc1)c1ccccn1 (racemic),,,11,,
CC(=O)NC(C)C(=O)NCc1ccccc1 (racemic),,,76,450,
COC[C@H](NC(C)=O)C(=O)NCc1ccccc1,,,,> 300,
CCC(NC(C)=O)C(=O)NCc1ccccc1 (racemic),,,< 100,> 300,
CCC(C)C(N)C(=O)NCc1ccccc1 (racemic),,> 22,,,Activity (Mus musculus [17]): 100%; minimal effective dose (Mus musculus [1]): 46 mg/kg; ED50 (Mus musculus [2]): > 120 mg/kg
N[C@@H](C(=O)NCc1ccccc1)C1CCCCC1,28,,,,Activity (Mus musculus [18]): inactive; Activity (Mus musculus [19]): 95%; minimal effective dose (Mus musculus [2]): 140 mg/kg
CC(=O)N[C@H](C)C(=O)NCc1ccccc1,,,,210,
CC(C)[C@H](N)C(=O)NCc1ccccc1,,,,> 300,Activity (Mus musculus [10]): inactive
COC[C@@H](N)C(=O)NCc1ccccc1,,,,< 30,TD50 at 0.5 h [7]: > 120 mg/kg; Ratio TD50/ED50 (Mus musculus [8]): >1.8; Activity (Mus musculus [10]): inactive
CCC[C@H](N)C(=O)NCc1ccccc1,> 37,100,,,ED50 (Mus musculus [2]): > 210 mg/kg
CCCC(N)C(=O)NCc1ccccc1 (racemic),39,,,,Activity (Mus musculus [20]): 17%; minimal effective dose (Mus musculus [2]): 120 mg/kg
CC(=O)N[C@@H](C(=O)NCc1ccccc1)C(C)C,,,< 100,> 300,
NCC(N)C(=O)NCc1ccccc1 (racemic),> 68,,,,
CC(=O)N[C@@H](C)C(=O)NCc1ccccc1,,,,840,
CC(=O)NC(CN(C)C)C(=O)NCc1ccccc1 (racemic),,,< 30,< 100,
CC(=O)NC(C(=O)NCc1ccccc1)c1cccs1 (stereo unspecified),,,45,,
CCCC(CCC)C(=O)O [VALPROIC ACID],,,270,,
CC(=O)NC(CO)C(=O)NCc1ccccc1 (racemic),,,< 100,< 300,
C[C@@H](N)C(=O)NCc1ccccc1,,,,< 100,Ratio TD50/ED50 (Rattus norvegicus [13]): >1.5; TD50 at 0.5 h [9]: > 30 mg/kg; Activity (Mus musculus [10]): inactive; ED50 (Rattus norvegicus [11]): 19 mg/kg
CSCC[C@@H](N)C(=O)NCc1ccccc1,75,> 76,,,minimal effective dose (Mus musculus [2]): 130 mg/kg
CCC[C@@H](N)C(=O)NCc1ccccc1,21,35,,,Ratio TD50/ED50 (Mus musculus [21]): 2.8; TD50 at 0.5 h [7]: 57 mg/kg; Ratio TD50/ED50 (Mus musculus [8]): 1.6; minimal effective dose (Mus musculus [2]): 66 mg/kg
C#CCOCC(N)C(=O)NCc1ccccc1 (racemic),46,74,,,Activity (Mus musculus [22]): 27%; TD50 at 0.5 h [7]: 47 mg/kg; minimal effective dose (Mus musculus [2]): 130 mg/kg
